Results gathered from unrelated publications.
Each line is one published result; the experiments were not run side by side.
Target: Myosin-IIIb (MYO3B, Homo sapiens, UniProt Q8WXR4)
One construct used (Q8WXR4 1-1341): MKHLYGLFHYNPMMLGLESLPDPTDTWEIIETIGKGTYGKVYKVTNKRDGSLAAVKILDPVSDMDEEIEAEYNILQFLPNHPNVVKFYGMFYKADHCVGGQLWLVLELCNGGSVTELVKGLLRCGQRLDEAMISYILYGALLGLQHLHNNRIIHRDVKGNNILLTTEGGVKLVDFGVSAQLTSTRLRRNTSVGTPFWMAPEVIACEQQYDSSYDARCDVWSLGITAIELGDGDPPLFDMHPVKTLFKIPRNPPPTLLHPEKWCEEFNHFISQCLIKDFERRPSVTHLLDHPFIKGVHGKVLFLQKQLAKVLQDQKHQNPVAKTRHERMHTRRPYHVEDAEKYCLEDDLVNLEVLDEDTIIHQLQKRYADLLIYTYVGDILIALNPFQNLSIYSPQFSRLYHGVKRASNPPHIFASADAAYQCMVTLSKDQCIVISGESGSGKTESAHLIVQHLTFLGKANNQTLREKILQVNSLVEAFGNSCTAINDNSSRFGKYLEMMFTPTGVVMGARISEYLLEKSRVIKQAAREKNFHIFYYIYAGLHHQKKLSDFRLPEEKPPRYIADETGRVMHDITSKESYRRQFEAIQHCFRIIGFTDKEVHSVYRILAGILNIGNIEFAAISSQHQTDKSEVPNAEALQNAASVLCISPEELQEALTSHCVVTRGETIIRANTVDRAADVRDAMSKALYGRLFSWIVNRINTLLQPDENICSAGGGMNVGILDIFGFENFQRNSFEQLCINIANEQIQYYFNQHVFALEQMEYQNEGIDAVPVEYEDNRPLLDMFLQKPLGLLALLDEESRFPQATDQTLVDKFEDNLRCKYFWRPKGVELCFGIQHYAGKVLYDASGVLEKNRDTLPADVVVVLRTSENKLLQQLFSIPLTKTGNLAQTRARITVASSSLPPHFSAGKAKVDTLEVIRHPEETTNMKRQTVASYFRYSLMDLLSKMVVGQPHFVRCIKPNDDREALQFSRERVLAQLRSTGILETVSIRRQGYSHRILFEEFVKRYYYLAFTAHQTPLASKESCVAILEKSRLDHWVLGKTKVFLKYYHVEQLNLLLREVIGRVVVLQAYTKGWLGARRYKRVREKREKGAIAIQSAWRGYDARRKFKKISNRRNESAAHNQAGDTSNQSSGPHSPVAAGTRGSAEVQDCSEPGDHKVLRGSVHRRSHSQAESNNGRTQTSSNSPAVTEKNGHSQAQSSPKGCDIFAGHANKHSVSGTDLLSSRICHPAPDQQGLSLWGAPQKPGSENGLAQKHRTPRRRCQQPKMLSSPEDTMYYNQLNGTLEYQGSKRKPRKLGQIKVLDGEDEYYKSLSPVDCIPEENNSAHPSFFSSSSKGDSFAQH

CN(C)c1nccc(-c2cnc3ncccn23)n1  remaining binding (binding; 1 µM): 79%
COc1cnc(Nc2cccc(S(N)(=O)=O)c2)nc1N1CCN(c2ccccc2)C(=O)C1  remaining binding (binding; competition with immobilised ligand; 1 µM): 94%
CN(C)c1ncc(F)c(-c2cnn3ncccc23)n1  remaining binding (binding; 1 µM): 100%
C[C@@H](c1ccc(-n2cnc3c(N)ncnc32)cc1)N1CCc2nn(C)c(Cc3ccccc3)c2C1=O  remaining binding (binding; competition with immobilised ligand; 0.1 µM): 77%
O=C(N[C@H]1CCCCC/C=C\C2C[C@@]2(C(=O)O)NC(=O)[C@@H]2C[C@@H](Oc3ccncc3)CN2C1=O)OC1CCCC1 (stereo partly drawn)  remaining binding (binding; competition with immobilised ligand; 1 µM): 38%
O=C(NCCCN1CCOCC1)c1ccc(Nc2ncc(Cl)c(-c3ccc(Cl)s3)n2)cc1  remaining binding (binding; competition with immobilised ligand; 1 µM): 100%
CS(=O)(=O)c1cc(C2(NC(=O)c3cncc4c3cnn4-c3ccc(F)cc3)CC2)ccn1  remaining binding (cell-free assay; competition with immobilised ligand; 1 µM): 100%
CCN1CCN(Cc2ccc(C(=O)Nc3ccc(C)c(Oc4ccc5c(c4)CC(=O)N5)c3)cc2C(F)(F)F)CC1  remaining binding (binding; competition with immobilised ligand; 1 µM): 100%
C[C@@H]1CN(c2cc(-c3n[nH]c4ccc(OC5(C)CC5)cc34)ncn2)C[C@H](C)O1  remaining binding (cell-free assay; competition with immobilised ligand; 0.1 µM): 89%
O=C(c1ccc(Nc2nccc(-c3cc4ccccc4s3)n2)cc1)N1CCC(N2CCCC2)CC1  remaining binding (binding; competition with immobilised ligand; 1 µM): 100%
O=C(Nc1c[nH]nc1C(=O)NC1CCNCC1)c1cc(F)cc(F)c1  remaining binding (binding; competition with immobilised ligand; 1 µM): 100%
Cc1nc(N2CC[C@@H](O)C2)ncc1-c1cc(C(F)(F)F)cc2[nH]ncc12  remaining binding (binding; competition with immobilised ligand; 1 µM): 93%
C[C@@H]1CCN(c2nccc(-c3cnn4ncccc34)n2)C1  remaining binding (binding; 1 µM): 100%
C=CC(=O)N1CCC(C(=O)NCC(=O)N2CCN(c3nc(-c4cnc(N)nc4C(F)F)nc(N4CCOCC4)n3)CC2)CC1  remaining binding (binding; competition with immobilised ligand; 1 µM): 96%
COc1ccnn2ncc(-c3ccnc(N(C)C)n3)c12  remaining binding (binding; 1 µM): 100%
FC(F)(F)Oc1cccc(-c2cnc3ccc(-c4ccncc4)nn23)c1  remaining binding (cell-free assay; competition with immobilised ligand; 5 µM): 100%
C[C@H](c1ccc(F)cc1)N(Cc1cccc(C(=O)O)c1)C(=O)c1cnc2ccccc2c1  remaining binding (binding; competition with immobilised ligand; 1 µM): 100%
c1cnn2ncc(-c3ccnc(N4CCC45COC5)n3)c2c1  remaining binding (binding; 1 µM): 100%
O=C(c1ccc(Nc2ncc(Cl)c(-c3cc4ccccc4s3)n2)cc1)N1CCC(N2CCCC2)CC1  remaining binding (binding; competition with immobilised ligand; 1 µM): 100%
CCC(=O)N[C@@H]1CC[C@H](C(=O)N(C)c2ccc(-c3nc4ccccc4o3)cc2)C1  remaining binding (cell-free assay; competition with immobilised ligand; 1 µM): 100%
CC1CCCN1c1nccc(-c2cnn3ncccc23)n1 (stereo not drawn)  remaining binding (binding; 1 µM): 100%
